Experimental data as given in ChEMBL document CHEMBL4261600 (Eur J Med Chem, 2018).
Activity calls are given as the source filed them.

Columns and labels:
[1] = target: Testis-specific serine/threonine-protein kinase 1 (Homo sapiens) (UniProt Q9BXA7); experiment: Binding affinity to wild-type human full length TSSK1B (M1 to Q367 residues) expressed in bacterial expression system assessed as remaining unbound target protein level at 1000 nM by Kinomescan method relative to control
Outline: (§1)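 KINOMEscan competition binding profile across a panel of 468 kinases and mutants, with the inhibitor tested at a single concentration of 1 μM. Binding is reported as percent of control, meaning signal relative to a DMSO control.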

[2] = Apparent volume of distribution in beagle dog at 2 mg/kg, iv by LC-MS/MS analysis; type: ADME, organism-based, Canis lupus familiaris; conditions: in vivo, read-out: Vz
Outline: (§2)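 Non-compartmental PK. Male SD rats 190-210 g, mice and beagle dogs acclimatized one week, fasted 12 h with water, split into iv and po groups (mice 48, rats 6, dogs 6). iv 3/3/2 mg/kg (mice/rats/dogs); po 10/20/10 mg/kg; vehicle DMSO in 5% glucose water. Blood at 2 or 5 to 720 min; plasma protein-precipitated with methanol, caffeine internal standard, LC-MS/MS.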

[3] = target: Cyclin-dependent kinase 9 (Homo sapiens, UniProt P50750); experiment: Inhibition of CDK9 in human MEC1 cells assessed as decrease in phosphorylation at Thr 186 residues up to 3 uM after 2 hrs by immunoblotting analysis; type: cell-based
[4] = AUC (0 to t) in Sprague-Dawley rat at 3 mg/kg, iv by LC-MS/MS analysis; type: ADME, organism-based; conditions: in vivo; outline: as §2
[5] = target: Serine/threonine-protein kinase B-raf (Homo sapiens) (UniProt P15056); experiment: Binding affinity to wild-type human partial length BRAF (S429 to E741 residues) expressed in mammalian expression system assessed as remaining unbound target protein level at 1000 nM by Kinomescan method relative to control
Outline: (§3)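 Profiled in a KINOMEscan binding panel with the inhibitor at a single concentration of 1 μM. Binding to each kinase was read out as percent of control, relative to a DMSO control. Strong binders were defined as those with a percent control value below 1.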

[6] = target: MAP kinase-activated protein kinase 2 (Homo sapiens) (UniProt P49137); experiment: Binding affinity to wild-type human partial length MAPKAPK2 (V48 to D345 residues) expressed in bacterial expression system assessed as remaining unbound target protein level at 1000 nM by Kinomescan method relative to control
Outline: (§4)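 KINOMEscan binding panel of 468 kinases/mutants. Inhibitor was tested at a single concentration of 1 μM. Binding is reported as percent of control, defined relative to a DMSO control.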

[7] = target: Calcium/calmodulin-dependent protein kinase type IV (Homo sapiens) (UniProt Q16566); experiment: Binding affinity to wild-type human partial length CAMK4 (A22 to A322 residues) expressed in bacterial expression system assessed as remaining unbound target protein level at 1000 nM by Kinomescan method relative to control; outline: as §3
[8] = system: Tyrosine-protein kinase ABL1 (Homo sapiens), P00519 [T315I]; experiment: Binding affinity to human non-phosphorylated ABL1 T315I mutant (S229 to K512 residues) expressed in mammalian expression system assessed as remaining unbound target protein level at 1000 nM by Kinomescan method relative to control
Outline: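 KINOMEscan competition-binding profiling across the panel of 468 kinases and mutants, with inhibitor tested at 1 μM. Binding is expressed as percent of control, with DMSO as the reference control.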

[9] = target: Tyrosine-protein kinase ZAP-70 (Homo sapiens) (UniProt P43403); experiment: Binding affinity to wild-type human partial length ZAP70 (D20 to G299 residues) expressed in mammalian expression system assessed as remaining unbound target protein level at 1000 nM by Kinomescan method relative to control
[10] = target: Myosin-IIIa (Homo sapiens) (UniProt Q8NEV4); experiment: Binding affinity to wild-type human partial length MYO3A (M1 to K338 residues) expressed in bacterial expression system assessed as remaining unbound target protein level at 1000 nM by Kinomescan method relative to control
[11] = target: Cyclin-dependent kinase 11B (Homo sapiens, UniProt P21127); experiment: Binding affinity to wild-type human partial length CDC2L1 (P353 to G692 residues) expressed in bacterial expression system assessed as remaining unbound target protein level at 1000 nM by Kinomescan method relative to control; outline: as §3
[12] = target: Serine/threonine-protein kinase 16 (Homo sapiens) (UniProt O75716); experiment: Binding affinity to wild-type human partial length STK16 (G11 to I305 residues) expressed in bacterial expression system assessed as remaining unbound target protein level at 1000 nM by Kinomescan method relative to control
[13] = target: Dual specificity mitogen-activated protein kinase kinase 1 (Homo sapiens) (UniProt Q02750); experiment: Binding affinity to wild-type human full length MEK1 (M1 to V393 residues) expressed in mammalian expression system assessed as remaining unbound target protein level at 1000 nM by Kinomescan method relative to control
Outline: (§5)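 Single-point competition binding screen across a panel of 468 kinases and mutants, with the inhibitor at 1 μM. Binding is read out as percent of a DMSO control, and targets below 1 percent control were classed as strong binders.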

[14] = target: Serine/threonine-protein kinase D1 (Homo sapiens) (UniProt Q15139); experiment: Binding affinity to wild-type human partial length PRKD1 (G551 to E870 residues) expressed in bacterial expression system assessed as remaining unbound target protein level at 1000 nM by Kinomescan method relative to control
[15] = target: Tyrosine-protein kinase Lck (Homo sapiens) (UniProt P06239); experiment: Binding affinity to wild-type human partial length LCK (R207 to P509 residues) expressed in bacterial expression system assessed as remaining unbound target protein level at 1000 nM by Kinomescan method relative to control; outline: as §4
[16] = target: Glycogen synthase kinase-3 alpha (Homo sapiens) (UniProt P49840); experiment: Binding affinity to wild-type human full length GSK3A (M1 to S483 residues) expressed in bacterial expression system assessed as remaining unbound target protein level at 1000 nM by Kinomescan method relative to control; outline: as §1
[17] = system: MOLM-13; experiment: Antiproliferative activity against human MOLM13 cells after 72 hrs by Celltiter-Glo assay; type: functional; conditions: MOLM-13, 72 h
Outline: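 Cells seeded at 3000/well in 96-well plates, exposed to serially diluted compound for 72 h at 37 °C, 5% CO2. Viability read by CellTiter-Glo luminescence and normalized to DMSO control. GI50 derived from curve fit, mean of three independent measurements. Culture media: DMEM/10% FBS for adherent lines; IMDM for MV4-11 and MEC-1/2; RPMI 1640 for suspension lines and CHL.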

[18] = target: cAMP-dependent protein kinase catalytic subunit PRKX (Homo sapiens) (UniProt P51817); experiment: Binding affinity to wild-type human partial length PRKX (M1 to F358 residues) expressed in bacterial expression system assessed as remaining unbound target protein level at 1000 nM by Kinomescan method relative to control
[19] = target: Maternal embryonic leucine zipper kinase (Homo sapiens) (UniProt Q14680); experiment: Binding affinity to wild-type human full length MELK (M1 to V651 residues) expressed in bacterial expression system assessed as remaining unbound target protein level at 1000 nM by Kinomescan method relative to control; outline: as §5
Maternal embryonic leucine zipper kinase (Homo sapiens), sequence (Q14680 whole entry, looked up, the tested form may be a part): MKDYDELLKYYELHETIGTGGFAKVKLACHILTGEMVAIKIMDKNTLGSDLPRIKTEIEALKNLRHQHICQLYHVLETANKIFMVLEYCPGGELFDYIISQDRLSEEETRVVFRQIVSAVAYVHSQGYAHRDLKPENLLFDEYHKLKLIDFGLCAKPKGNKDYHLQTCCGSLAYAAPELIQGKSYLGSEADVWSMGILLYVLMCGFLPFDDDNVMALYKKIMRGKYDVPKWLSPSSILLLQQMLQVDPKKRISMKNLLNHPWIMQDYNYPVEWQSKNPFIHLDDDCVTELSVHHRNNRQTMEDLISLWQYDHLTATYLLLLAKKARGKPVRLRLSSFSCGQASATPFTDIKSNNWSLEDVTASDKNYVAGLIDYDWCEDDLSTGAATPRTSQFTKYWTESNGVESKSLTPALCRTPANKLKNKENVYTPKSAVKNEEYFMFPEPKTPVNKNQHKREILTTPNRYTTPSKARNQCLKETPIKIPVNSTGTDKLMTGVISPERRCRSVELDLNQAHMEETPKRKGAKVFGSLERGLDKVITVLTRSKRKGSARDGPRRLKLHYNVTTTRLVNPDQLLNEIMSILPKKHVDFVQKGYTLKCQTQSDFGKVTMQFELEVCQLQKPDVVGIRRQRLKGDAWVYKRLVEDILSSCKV

Cyclin-dependent kinase 9, sequence (P50750 whole entry): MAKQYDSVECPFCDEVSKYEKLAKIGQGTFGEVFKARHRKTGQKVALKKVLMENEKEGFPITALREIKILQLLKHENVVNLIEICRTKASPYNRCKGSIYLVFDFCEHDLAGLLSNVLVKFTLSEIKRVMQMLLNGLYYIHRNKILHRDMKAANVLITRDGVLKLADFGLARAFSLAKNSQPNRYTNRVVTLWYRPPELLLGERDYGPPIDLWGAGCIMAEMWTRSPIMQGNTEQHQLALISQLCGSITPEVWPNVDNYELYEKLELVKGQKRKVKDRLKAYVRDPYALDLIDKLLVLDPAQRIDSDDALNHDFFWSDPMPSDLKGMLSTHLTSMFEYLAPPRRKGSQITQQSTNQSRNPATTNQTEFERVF
cAMP-dependent protein kinase catalytic subunit PRKX (Homo sapiens), sequence (P51817 whole entry, the tested form may be a part): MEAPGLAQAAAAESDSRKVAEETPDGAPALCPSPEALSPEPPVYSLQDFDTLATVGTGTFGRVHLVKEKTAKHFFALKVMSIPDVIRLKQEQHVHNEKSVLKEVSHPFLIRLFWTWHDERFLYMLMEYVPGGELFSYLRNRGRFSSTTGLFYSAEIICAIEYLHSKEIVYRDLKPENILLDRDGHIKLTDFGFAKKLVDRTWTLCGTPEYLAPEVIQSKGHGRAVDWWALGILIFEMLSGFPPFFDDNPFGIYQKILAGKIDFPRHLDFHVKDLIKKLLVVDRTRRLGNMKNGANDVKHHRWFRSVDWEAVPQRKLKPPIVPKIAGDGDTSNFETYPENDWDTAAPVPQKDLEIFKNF
MAP kinase-activated protein kinase 2 (Homo sapiens), sequence (P49137 whole entry, looked up, the tested form may be a part): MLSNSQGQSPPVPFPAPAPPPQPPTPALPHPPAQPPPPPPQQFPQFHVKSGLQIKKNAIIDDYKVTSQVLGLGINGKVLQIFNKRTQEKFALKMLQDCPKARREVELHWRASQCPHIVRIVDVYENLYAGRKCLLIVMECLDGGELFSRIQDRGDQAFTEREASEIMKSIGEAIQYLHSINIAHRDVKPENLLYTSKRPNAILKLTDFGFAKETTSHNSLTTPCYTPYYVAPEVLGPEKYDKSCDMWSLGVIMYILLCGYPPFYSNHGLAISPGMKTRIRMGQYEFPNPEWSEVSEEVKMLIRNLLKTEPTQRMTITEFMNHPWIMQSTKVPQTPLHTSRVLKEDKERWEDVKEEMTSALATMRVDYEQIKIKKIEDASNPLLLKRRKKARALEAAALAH
Calcium/calmodulin-dependent protein kinase type IV (Homo sapiens), sequence (Q16566 whole entry, the tested form may be a part): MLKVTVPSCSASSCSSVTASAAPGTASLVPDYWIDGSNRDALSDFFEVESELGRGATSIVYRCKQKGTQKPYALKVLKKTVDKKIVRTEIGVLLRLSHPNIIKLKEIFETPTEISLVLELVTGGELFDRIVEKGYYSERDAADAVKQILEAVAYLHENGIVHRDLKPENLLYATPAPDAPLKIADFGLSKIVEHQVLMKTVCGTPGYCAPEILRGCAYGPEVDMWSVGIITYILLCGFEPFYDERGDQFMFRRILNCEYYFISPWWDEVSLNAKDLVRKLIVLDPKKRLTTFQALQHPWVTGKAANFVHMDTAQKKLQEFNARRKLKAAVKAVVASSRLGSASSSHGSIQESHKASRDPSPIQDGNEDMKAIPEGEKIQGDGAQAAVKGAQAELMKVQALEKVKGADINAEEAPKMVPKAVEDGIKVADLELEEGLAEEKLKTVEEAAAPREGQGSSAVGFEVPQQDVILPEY
Tyrosine-protein kinase ZAP-70 (Homo sapiens), sequence (P43403 whole entry, the tested form may be a part): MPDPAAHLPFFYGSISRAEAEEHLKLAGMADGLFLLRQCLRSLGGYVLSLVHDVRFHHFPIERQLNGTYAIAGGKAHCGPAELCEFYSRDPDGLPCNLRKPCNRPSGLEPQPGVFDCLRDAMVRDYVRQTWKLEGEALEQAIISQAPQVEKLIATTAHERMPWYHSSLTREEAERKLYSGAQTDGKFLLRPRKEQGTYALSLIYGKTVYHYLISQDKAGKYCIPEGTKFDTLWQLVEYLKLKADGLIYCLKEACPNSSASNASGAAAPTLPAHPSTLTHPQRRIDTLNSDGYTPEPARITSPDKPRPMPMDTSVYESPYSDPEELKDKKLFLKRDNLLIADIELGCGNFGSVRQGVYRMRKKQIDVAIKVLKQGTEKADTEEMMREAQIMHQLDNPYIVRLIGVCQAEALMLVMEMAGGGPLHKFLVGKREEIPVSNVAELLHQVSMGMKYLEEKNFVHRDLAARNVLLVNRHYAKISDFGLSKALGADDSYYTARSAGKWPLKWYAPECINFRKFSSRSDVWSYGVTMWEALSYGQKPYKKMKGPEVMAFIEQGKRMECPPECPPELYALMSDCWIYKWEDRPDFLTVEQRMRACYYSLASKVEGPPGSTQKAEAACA
Tyrosine-protein kinase Lck (Homo sapiens), sequence (P06239 2-509 limits assumed): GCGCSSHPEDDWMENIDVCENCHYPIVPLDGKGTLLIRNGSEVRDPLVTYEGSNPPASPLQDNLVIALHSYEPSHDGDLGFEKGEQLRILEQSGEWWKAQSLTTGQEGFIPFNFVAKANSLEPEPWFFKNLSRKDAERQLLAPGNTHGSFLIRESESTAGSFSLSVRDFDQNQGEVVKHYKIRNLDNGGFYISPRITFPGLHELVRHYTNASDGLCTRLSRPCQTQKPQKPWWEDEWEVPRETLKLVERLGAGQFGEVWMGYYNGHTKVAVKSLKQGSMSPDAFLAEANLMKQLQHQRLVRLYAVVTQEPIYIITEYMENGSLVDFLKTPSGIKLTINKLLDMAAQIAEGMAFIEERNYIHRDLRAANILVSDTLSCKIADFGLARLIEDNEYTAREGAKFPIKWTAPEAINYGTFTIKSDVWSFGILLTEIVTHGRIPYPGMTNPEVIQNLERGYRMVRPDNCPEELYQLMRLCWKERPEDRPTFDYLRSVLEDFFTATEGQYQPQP
Serine/threonine-protein kinase 16 (Homo sapiens), sequence (O75716 whole entry, the tested form may be a part): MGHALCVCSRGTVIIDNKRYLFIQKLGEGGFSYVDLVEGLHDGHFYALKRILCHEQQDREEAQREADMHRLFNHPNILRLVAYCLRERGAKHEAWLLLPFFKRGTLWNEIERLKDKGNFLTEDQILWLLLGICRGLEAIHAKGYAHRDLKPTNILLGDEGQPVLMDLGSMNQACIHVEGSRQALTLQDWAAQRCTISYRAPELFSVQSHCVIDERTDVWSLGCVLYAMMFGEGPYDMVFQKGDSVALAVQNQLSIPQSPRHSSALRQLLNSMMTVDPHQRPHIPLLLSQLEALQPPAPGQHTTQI
Glycogen synthase kinase-3 alpha (Homo sapiens), sequence (P49840 2-483 limits assumed): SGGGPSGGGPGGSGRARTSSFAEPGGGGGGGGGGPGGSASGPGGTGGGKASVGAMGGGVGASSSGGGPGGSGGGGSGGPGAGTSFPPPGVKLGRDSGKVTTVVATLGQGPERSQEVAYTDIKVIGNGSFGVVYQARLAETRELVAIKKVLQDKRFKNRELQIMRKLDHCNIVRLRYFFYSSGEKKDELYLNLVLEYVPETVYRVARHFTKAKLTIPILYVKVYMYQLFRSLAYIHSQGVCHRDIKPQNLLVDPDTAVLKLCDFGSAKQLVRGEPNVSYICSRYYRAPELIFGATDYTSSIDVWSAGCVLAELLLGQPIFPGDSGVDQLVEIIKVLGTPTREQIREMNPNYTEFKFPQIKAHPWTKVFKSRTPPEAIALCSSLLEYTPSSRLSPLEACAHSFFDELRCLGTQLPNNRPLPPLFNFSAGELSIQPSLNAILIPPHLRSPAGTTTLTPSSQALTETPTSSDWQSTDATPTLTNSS
Testis-specific serine/threonine-protein kinase 1 (Homo sapiens), sequence (Q9BXA7 whole entry, the tested form may be a part): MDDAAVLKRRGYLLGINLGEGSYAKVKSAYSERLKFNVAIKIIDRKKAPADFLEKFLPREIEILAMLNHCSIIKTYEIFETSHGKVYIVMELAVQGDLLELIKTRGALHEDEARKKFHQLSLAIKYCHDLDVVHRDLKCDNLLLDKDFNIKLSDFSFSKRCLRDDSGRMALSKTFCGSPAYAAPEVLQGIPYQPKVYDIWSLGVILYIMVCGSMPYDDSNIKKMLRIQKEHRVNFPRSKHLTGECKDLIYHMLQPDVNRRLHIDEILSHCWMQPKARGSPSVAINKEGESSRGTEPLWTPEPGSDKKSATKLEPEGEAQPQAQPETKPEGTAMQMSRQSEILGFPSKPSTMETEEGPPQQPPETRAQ
Dual specificity mitogen-activated protein kinase kinase 1 (Homo sapiens), sequence (Q02750 whole entry, the tested form may be a part): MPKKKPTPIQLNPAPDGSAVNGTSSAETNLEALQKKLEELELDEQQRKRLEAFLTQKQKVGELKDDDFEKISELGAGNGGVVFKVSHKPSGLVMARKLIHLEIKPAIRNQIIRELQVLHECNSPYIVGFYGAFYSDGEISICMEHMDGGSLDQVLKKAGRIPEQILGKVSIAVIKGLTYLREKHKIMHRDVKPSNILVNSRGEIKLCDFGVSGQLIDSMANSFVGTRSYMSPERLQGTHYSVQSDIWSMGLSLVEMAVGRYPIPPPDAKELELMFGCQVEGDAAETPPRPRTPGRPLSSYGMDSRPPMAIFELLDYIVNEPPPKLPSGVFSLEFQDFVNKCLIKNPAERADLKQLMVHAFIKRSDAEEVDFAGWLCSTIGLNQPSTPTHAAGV

COCCN[C@H]1CC[C@H](Nc2cc(-c3csc(NCC4(C#N)CCOCC4)n3)c(Cl)cn2)CC1
Activity [1]: 93% | Vd [2]: 12.8 L/kg | inhibition [3]: inactive | AUC(0-t) [4]: 625 ng·h/mL | Activity [5]: 97% | Activity [6]: 99% | Activity [7]: 100% | Activity [8]: 100% | Activity [9]: 79% | Activity [10]: 100% | Activity [11]: 93% | Activity [12]: 76% | Activity [13]: 100% | Activity [14]: 48% | Activity [15]: 81% | Activity [16]: 68% | GI50 [17]: 12 nM | Activity [18]: 91% | Activity [19]: 75%
